Non-standard residues stand in square brackets, D forms with d. Residues, ends and D or L forms follow the SMILES beside them. *: point of attachment. Orn = NCCC[C@H](N)C(=O)O; 2Furoyl = O=C(c1ccco1)*
How the values were obtained:
[1] = target: T1, Proteinase-activated receptor 2 (Homo sapiens, UniProt P55085); test: Agonist activity at PK1-tagged PAR2 (unknown origin) expressed in HEK293 cells assessed as induction of beta-arrestin recruitment incubated for 90 mins by Pathhunter chemiluminescent assay relative to 2f-LIGRLO-NH2; format: cell-based; settings: 1.5 h
T1 sequence (P55085 whole entry): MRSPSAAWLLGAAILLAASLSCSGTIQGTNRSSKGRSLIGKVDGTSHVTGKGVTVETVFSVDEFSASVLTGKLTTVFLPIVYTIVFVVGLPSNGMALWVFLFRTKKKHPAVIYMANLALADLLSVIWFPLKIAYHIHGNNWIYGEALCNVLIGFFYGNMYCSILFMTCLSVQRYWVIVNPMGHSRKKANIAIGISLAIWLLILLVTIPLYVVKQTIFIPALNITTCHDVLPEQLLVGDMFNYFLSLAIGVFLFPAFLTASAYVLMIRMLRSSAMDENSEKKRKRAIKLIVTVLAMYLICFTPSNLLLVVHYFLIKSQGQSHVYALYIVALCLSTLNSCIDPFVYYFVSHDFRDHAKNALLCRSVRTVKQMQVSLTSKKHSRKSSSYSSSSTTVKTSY
How it was run: (§1)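 PathHunter enzyme-complementation read-out of β-arrestin-2 recruitment to PAR2 in HEK293 cells. Efficacy is expressed relative to reference 2f-LIGRLO-NH2. Data are mean ± SEM of at least three independent experiments run in duplicate.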

[2] = Metabolic stability in Sprague-Dawley rat liver microsomes assessed as CYP450-mediated drug degradation at 20 uM measured up to 60 mins in presence of NADPH by LC-MS analysis; settings: 1 h
[3] = target: T1, Proteinase-activated receptor 2; test: Agonist activity at human PAR2 expressed in HEK293T cells assessed as induction of Galphaq-stimulated IP1 formation incubated for 2 hrs by FRET assay; format: functional, cell-based, HEK-293T
How it was run: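 Gq activation via PAR2 in HEK293 cells, read as IP1 accumulation by FRET (IP-One). For curves without a plateau, the value given is efficacy at 30 μM. Data are mean ± SEM of at least three independent experiments, each performed in duplicate.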

[4] = target: T1, Proteinase-activated receptor 2; test: Agonist activity at PK1-tagged PAR2 (unknown origin) expressed in HEK293 cells assessed as induction of beta-arrestin recruitment incubated for 90 mins by Pathhunter chemiluminescent assay; format: cell-based; how it was run: as §1
[5] = Stability in rat plasma measured up to 4 hrs by LC-MS analysis; format: ADME, cell-free
How it was run: (§2)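 Ligand was incubated in rat plasma and sampled at set time points up to 4 h. Samples were analysed by LC–MS. Standard-corrected peak areas are expressed as % of t = 0 min, mean ± SEM (n ≥ 3).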

[6] = target: T1, Proteinase-activated receptor 2; test: Agonist activity at PK1-tagged PAR2 (unknown origin) expressed in HEK293 cells assessed as induction of beta-arrestin recruitment at 30 uM incubated for 90 mins by Pathhunter chemiluminescent assay relative to 2f-LIGRLO-NH2; format: cell-based; settings: 1.5 h; how it was run: as §1
[7] = Stability in rat plasma assessed as drug degradation after 1 hr by LC-MS analysis; format: ADME, cell-free; how it was run: as §2

Emax [1] [%] | Stability [2] | EC50 ([3]; read-out: EC50) [nM] | EC50 ([4]; read-out: EC50) [nM] | Stability [5] | Emax at 30 µM [6] [%] | EC50 ([3]; hek-293t) | EC50 ([4]; hek293) | Stability [7] | SMILES
– | – | 1900 | – | – | 32 | – | – | – | NC(=O)Cc1ccccc1CNC(=O)[C@H](Cc1ccccc1)NC(=O)c1ccno1
– | Stable | 150 | 430 | – | – | – | – | Unstable | CC[C@H](C)[C@H](NC(=O)[C@H](CC(C)C)NC(=O)c1ccco1)C(=O)NCC(=O)N[C@@H](CCCN=C(N)N)C(=O)N[C@@H](CC(C)C)C(=O)N[C@@H](CCCN)C(N)=O (2Furoyl-LIGRL[Orn]-NH2)
95 | Stable | 640 | 8900 | Stable | – | – | – | – | Cc1cc(C(=O)N[C@@H](CC2CCCCC2)C(=O)NCc2ccccc2CC(N)=O)on1

Further lines, the compound ahead of its results:

SMILES | Emax [1] [%] | Stability [2] | EC50 ([3]; read-out: EC50) [nM] | EC50 ([4]; read-out: EC50) [nM] | Stability [5] | Emax at 30 µM [6] [%] | EC50 ([3]; hek-293t) | EC50 ([4]; hek293) | Stability [7]
NC(=O)Cc1ccccc1CNC(=O)[C@H](CC1CCCCC1)NC(=O)c1ccno1 | 65 | Stable | 590 | 6000 | Stable | – | – | – | –
NC(=O)Cc1ccccc1CNC(=O)Cc1ccccc1CNC(=O)c1ccno1 | – | – | – | – | – | – | Not Active | Not Active | –
CC[C@H](C)[C@H](NC(=O)[C@H](CC(C)C)NC(=O)c1ccco1)C(=O)NCC(=O)N[C@@H](CCCNC(=N)N)C(=O)N[C@@H](CC(C)C)C(=O)N[C@@H](CCCN)C(N)=O (2Furoyl-LIGRL[Orn]-NH2) | 100 | – | – | – | – | – | – | – | –
